Reference: ChEMBL document CHEMBL5230173, “Site-directed late-stage diversification of macrocyclic nannocystins facilitating anticancer SAR and mode of action studies” (RSC Med Chem, 2023)

Legend:
[1] = tested on: HCT-8; test: Antiproliferative activity against human HCT-8 cells assessed as inhibition of cell growth incubated for 72 hrs by CCK-8 assay; details: HCT-8, 72 h
[2] = tested on: HCT-116; test: Antiproliferative activity against human HCT-116 cells assessed as inhibition of cell growth incubated for 72 hrs by CCK-8 assay; details: HCT-116, 72 h
[3] = tested on: MDA-MB-231; test: Antiproliferative activity against human MDA-MB-231 cells assessed as inhibition of cell growth incubated for 72 hrs by CCK-8 assay; details: MDA-MB-231, 72 h
[4] = tested on: HCT-116; test: Antiproliferative activity against human HCT-116 cells assessed as inhibition of cell growth by thymidine plus proliferation assay; format: functional, cell-based
[5] = tested on: HCT-116; test: Antiproliferative activity against human HCT-116 cells assessed as inhibition of cell growth by Celltiter-Glo luminescence assay; format: functional, cell-based
[6] = Drug uptake in human MDA-MB-231 cells incubated for 1 hrs by laser scanning confocal microscopic analysis; format: ADME, cell-based; details: mda-mb-231, 1 h, dose 0.25-2 µM
In short: (§1)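 MDA-MB231 cells were seeded at 6 × 10^4 on slides for 24 h in DMEM with 10% FBS. Cells were then PBS-washed twice, fixed in 4% formaldehyde for 2 min, and imaged by confocal microscopy (ex 405, em 460 nm).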

[7] = Drug uptake in human MDA-MB-231 cells at 1 uM by laser scanning confocal microscopic analysis; format: ADME, cell-based; details: mda-mb-231, 1 h, TDE = time-dependent effect, time < 60 min
In short: as §1

[8] = Drug uptake in human MDA-MB-231 cells measured after compound washout by laser scanning confocal microscopic analysis; format: ADME, cell-based
[9] = Drug localization in endoplasmic reticulum of human HCT-8 cells at 250 nM incubated for 8 hrs by ER-tracker red based laser scanning confocal microscopic analysis; format: ADME, cell-based; details: hct-8, 8 h, 0.25 µM
In short: (§2)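 HCT-8 (250 nM) and MDA-MB231 (500 nM) cells were seeded at 4 × 10^4 on slides for 24 h, then exposed to the probe for 8 h. After an HBSS wash, cells were stained with ER-Tracker Red for 20 min at 37 °C, washed twice with medium, and fixed in 4% formaldehyde for 2 min. Confocal imaging used probe ex 405/em 460 nm and tracker ex 587/em 615 nm.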

[10] = Drug localization in endoplasmic reticulum of human MDA-MB-231 cells at 500 nM incubated for 8 hrs by ER-tracker red based laser scanning confocal microscopic analysis; format: ADME, cell-based; details: mda-mb-231, 8 h, 0.5 µM
In short: as §2

Row | IC50 [1] | IC50 [2] | IC50 [3] | SMILES | other results
1 | 0.0322 µM | 0.0376 µM | 0.0294 µM | CC[C@H](C)[C@H]1C(=O)N[C@H](CO)C(=O)N[C@@H](C(C)(C)O)C(=O)O[C@H](c2ccccc2)[C@H](C)/C=C/C=C(\C)[C@H](OC)C[C@@H]2O[C@@]2(C)C(=O)N1C | 
2 | 0.0184 µM | 0.0271 µM | 0.0462 µM | CCCCC(=O)OC[C@H]1NC(=O)[C@H]([C@@H](C)CC)N(C)C(=O)[C@]2(C)O[C@H]2C[C@@H](OC)/C(C)=C/C=C/[C@@H](C)[C@@H](c2ccccc2)OC(=O)[C@H](C(C)(C)O)NC1=O | 
3 | 0.0029 µM | 0.0298 µM | 0.0435 µM | CC[C@H](C)[C@H]1C(=O)N[C@H](COC(=O)C2=CCC2)C(=O)N[C@@H](C(C)(C)O)C(=O)O[C@H](c2ccccc2)[C@H](C)/C=C/C=C(\C)[C@H](OC)C[C@@H]2O[C@@]2(C)C(=O)N1C | 
4 | 0.0605 µM | 0.0029 µM | 0.0206 µM | CC[C@H](C)[C@H]1C(=O)N[C@H](COC(=O)c2sc(C)nc2C)C(=O)N[C@@H](C(C)(C)O)C(=O)O[C@H](c2ccccc2)[C@H](C)/C=C/C=C(\C)[C@H](OC)C[C@@H]2O[C@@]2(C)C(=O)N1C | 
5 | 0.0196 µM | 0.0427 µM | 0.0618 µM | CC[C@H](C)[C@H]1C(=O)N[C@H](COC(=O)C2CC2)C(=O)N[C@@H](C(C)(C)O)C(=O)O[C@H](c2ccccc2)[C@H](C)/C=C/C=C(\C)[C@H](OC)C[C@@H]2O[C@@]2(C)C(=O)N1C | 
6 | 0.044 µM | 0.0377 µM | 0.0207 µM | CC[C@H](C)[C@H]1C(=O)N[C@H](COC(=O)C2CCCCC2)C(=O)N[C@@H](C(C)(C)O)C(=O)O[C@H](c2ccccc2)[C@H](C)/C=C/C=C(\C)[C@H](OC)C[C@@H]2O[C@@]2(C)C(=O)N1C | 
7 | 0.0167 µM | 0.0766 µM | 0.0974 µM | CCCCCCCCCC(=O)OC[C@H]1NC(=O)[C@H]([C@@H](C)CC)N(C)C(=O)[C@]2(C)O[C@H]2C[C@@H](OC)/C(C)=C/C=C/[C@@H](C)[C@@H](c2ccccc2)OC(=O)[C@H](C(C)(C)O)NC1=O | 
8 | 0.0574 µM | 0.0103 µM | 0.0323 µM | CC[C@H](C)[C@H]1C(=O)N[C@H](COC(=O)c2ccncc2)C(=O)N[C@@H](C(C)(C)O)C(=O)O[C@H](c2ccccc2)[C@H](C)/C=C/C=C(\C)[C@H](OC)C[C@@H]2O[C@@]2(C)C(=O)N1C | 
9 | 0.0234 µM | 0.0137 µM | 0.0401 µM | CC[C@H](C)[C@H]1C(=O)N[C@H](COC(=O)c2ccccc2)C(=O)N[C@@H](C(C)(C)O)C(=O)O[C@H](c2ccccc2)[C@H](C)/C=C/C=C(\C)[C@H](OC)C[C@@H]2O[C@@]2(C)C(=O)N1C | 
10 | 0.115 µM | > 0.2 µM | 0.0526 µM | CC[C@H](C)[C@H]1C(=O)N[C@H](COC(=O)CCC(=O)O)C(=O)N[C@@H](C(C)(C)O)C(=O)O[C@H](c2ccccc2)[C@H](C)/C=C/C=C(\C)[C@H](OC)C[C@@H]2O[C@@]2(C)C(=O)N1C | 
11 | 0.0355 µM | 0.0519 µM | 0.0818 µM | C=CC(=O)OC[C@H]1NC(=O)[C@H]([C@@H](C)CC)N(C)C(=O)[C@]2(C)O[C@H]2C[C@@H](OC)/C(C)=C/C=C/[C@@H](C)[C@@H](c2ccccc2)OC(=O)[C@H](C(C)(C)O)NC1=O | 
12 | 0.0243 µM | 0.0175 µM | 0.017 µM | CC[C@H](C)[C@H]1C(=O)N[C@H](COC(C)=O)C(=O)N[C@@H](C(C)(C)O)C(=O)O[C@H](c2ccccc2)[C@H](C)/C=C/C=C(\C)[C@H](OC)C[C@@H]2O[C@@]2(C)C(=O)N1C | 
13 | 0.0249 µM | 0.0235 µM | 0.0788 µM | CC[C@H](C)[C@H]1C(=O)N[C@H](COC(=O)/C=C/c2cc(F)cc(F)c2)C(=O)N[C@@H](C(C)(C)O)C(=O)O[C@H](c2ccccc2)[C@H](C)/C=C/C=C(\C)[C@H](OC)C[C@@H]2O[C@@]2(C)C(=O)N1C | 
14 | 0.0276 µM | 0.0187 µM | 0.0458 µM | CC[C@H](C)[C@H]1C(=O)N[C@H](COC(=O)/C=C/c2ccccc2)C(=O)N[C@@H](C(C)(C)O)C(=O)O[C@H](c2ccccc2)[C@H](C)/C=C/C=C(\C)[C@H](OC)C[C@@H]2O[C@@]2(C)C(=O)N1C | 
15 | 0.0523 µM | 0.136 µM | 0.141 µM | CC[C@H](C)[C@H]1C(=O)N[C@H](COC(=O)c2cc3ccc(N(CC)CC)cc3oc2=O)C(=O)N[C@@H](C(C)(C)O)C(=O)O[C@H](c2ccccc2)[C@H](C)/C=C/C=C(\C)[C@H](OC)C[C@@H]2O[C@@]2(C)C(=O)N1C | Drug uptake [6]: Dose-Dependent Effect; Drug uptake [7]: Tde; Drug uptake [8]: Active; Drug uptake [9]: Active; Drug uptake [10]: Active

Row | SMILES | IC50 [1] | IC50 [2] | IC50 [3] | other results
16 | CC[C@H](C)[C@H]1C(=O)N[C@H](Cc2cc(Cl)c(O)c(Cl)c2)C(=O)N[C@@H](C(C)(C)O)C(=O)O[C@H](c2ccccc2)[C@H](C)/C=C/C=C(\C)[C@H](OC)C[C@@H]2O[C@@]2(C)C(=O)N1C | 0.0109 µM | 0.0042 µM | 0.0152 µM | IC50 [4]: 0.0012 µM; IC50 [5]: 0.0026 µM
